Laboratory results taken from ChEMBL document CHEMBL4706620, “Design, synthesis, biological activity evaluation of 3-(4-phenyl-1H-imidazol-2-yl)-1H-pyrazole derivatives as potent JAK 2/3 and aurora A/B kinases multi-targeted inhibitors” (Eur J Med Chem, 2021).
pIC50: −log10 of the molar value. Calls of active or inactive are those of the source. No cut-off for these calls is given here.

Assays:
HCT-116 [1] = experiment: Cell cycle arrest in human HCT116 cells assessed as accumulation of diploid cells at G1 phase at 1 uM incubated for 48 hrs by propidium iodide staining based flow cytometric analysis (reference value: 77.62 %); format: functional
JAK2/JAK3 (Homo sapiens) = JAK2/JAK3 (Homo sapiens) (UniProt P52333+O60674); experiment: Inhibition of JAK2/3 in human K562 cells assessed as inhibition of STAT3 phosphorylation at 1 to 20 uM measured after 48 hrs by Western blot analysis; format: cell-based; conditions: dose 1-20 µM
In short: (§1)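 K562 or HCT116 cells treated 48 h at 1, 10 and 20 µM alongside untreated control; lysed in cold RIPA, protein by BCA, SDS-PAGE, nitrocellulose transfer, 5% milk block, primary antibody overnight at 4 °C, secondary 1 h; p-Aurora A, p-Aurora B, p-STAT3, p-STAT5 probed with GAPDH loading control.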

HCT-116 [2] = experiment: Antiproliferative activity against human HCT116 cells assessed as reduction in cell growth measured after 72 hrs by CCK8 assay; format: functional, cell-based; conditions: HCT-116, 72 h
K562 [3] = experiment: Cell cycle arrest in human K562 cells assessed as accumulation of diploid cells at G2 phase at 10 uM incubated for 48 hrs by propidium iodide staining based flow cytometric analysis (reference value: 7.73 %); format: functional
HCT-116 [4] = experiment: Cell cycle arrest in human HCT116 cells assessed as accumulation of diploid cells at G1 phase at 20 uM incubated for 48 hrs by propidium iodide staining based flow cytometric analysis (reference value: 77.62 %); format: functional
K562 [5] = experiment: Cell cycle arrest in human K562 cells assessed as accumulation of diploid cells at G1 phase at 1 uM incubated for 48 hrs by propidium iodide staining based flow cytometric analysis (reference value: 56.33 %); format: functional
Aurora kinase B [6] = target: T1, Aurora kinase B (Homo sapiens, UniProt Q96GD4); experiment: Inhibition of Aurora B (unknown origin) incubated for 40 mins in presence of ATP by Kinase-glo luminescence assay
In short: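 Kinase reaction at 30 °C for 40 min in 40 mM Tris pH 7.4, 10 mM MgCl2, 0.1 mg/ml BSA, 1 mM DTT, 10 µM ATP, kinase plus substrate; compounds added from 10% DMSO dilutions (1% DMSO final). Remaining ATP measured by Kinase-Glo Plus luminescence; IC50 from nonlinear regression, normalized dose-response fit.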

K562 [7] = experiment: Cell cycle arrest in human K562 cells assessed as accumulation at […] phase at 10 uM incubated for 48 hrs by propidium iodide staining based flow cytometric analysis (reference value: 1.90 %); format: functional
Homo sapiens [8] = species: Homo sapiens; experiment: Selectivity for JAK2 (unknown origin) over Aurora B (unknown origin)
HCT-116 [9] = experiment: Cell cycle arrest in human HCT116 cells assessed as accumulation of diploid cells at S phase at 1 uM incubated for 48 hrs by propidium iodide staining based flow cytometric analysis (reference value: 11.92 %); format: functional
Homo sapiens [10] = species: Homo sapiens; experiment: Selectivity for JAK3 (unknown origin) over Aurora B (unknown origin)
K562 [11] = experiment: Cell cycle arrest in human K562 cells assessed as accumulation of diploid cells at S phase at 20 uM incubated for 48 hrs by propidium iodide staining based flow cytometric analysis (reference value: 35.94 %); format: functional
[12] = target: T2, Aurora kinase A (Homo sapiens) (UniProt O14965); experiment: Inhibition of Aurora A phosphorylation in human K562 cells incubated for 48 hrs by Western blot analysis; format: cell-based; conditions: dose 1-20 µM; in short: as §1
T2 sequence (whole entry): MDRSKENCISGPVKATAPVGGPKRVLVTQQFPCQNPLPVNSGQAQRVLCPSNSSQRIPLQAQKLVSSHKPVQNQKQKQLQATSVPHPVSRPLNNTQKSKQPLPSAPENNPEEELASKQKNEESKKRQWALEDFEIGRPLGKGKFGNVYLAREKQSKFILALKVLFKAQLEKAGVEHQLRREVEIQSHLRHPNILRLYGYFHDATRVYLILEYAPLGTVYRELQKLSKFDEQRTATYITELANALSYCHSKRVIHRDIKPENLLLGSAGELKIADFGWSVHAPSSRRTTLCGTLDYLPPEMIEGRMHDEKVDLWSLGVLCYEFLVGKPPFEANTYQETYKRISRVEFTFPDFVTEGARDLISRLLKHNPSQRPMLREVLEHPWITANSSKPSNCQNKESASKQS

HCT-116 [13] = experiment: Cell cycle arrest in human HCT116 cells assessed as accumulation of diploid cells at S phase at 10 uM incubated for 48 hrs by propidium iodide staining based flow cytometric analysis (reference value: 11.92 %); format: functional
K562 [14] = experiment: Cell cycle arrest in human K562 cells assessed as accumulation of diploid cells at G1 phase at 10 uM incubated for 48 hrs by propidium iodide staining based flow cytometric analysis (reference value: 56.33 %); format: functional
Homo sapiens [15] = species: Homo sapiens; experiment: Selectivity for JAK2 (unknown origin) over Aurora A (unknown origin)
HCT-116 [16] = experiment: Cell cycle arrest in human HCT116 cells assessed as accumulation at […] phase at 10 uM incubated for 48 hrs by propidium iodide staining based flow cytometric analysis (reference value: 2.01 %); format: functional
[17] = target: Tyrosine-protein kinase JAK2 (Homo sapiens, UniProt O60674); experiment: Inhibition of JAK2 (unknown origin) incubated for 40 mins in presence of ATP by Kinase-glo luminescence assay
K562 [18] = experiment: Cell cycle arrest in human K562 cells assessed as accumulation of diploid cells at G1 phase at 20 uM incubated for 48 hrs by propidium iodide staining based flow cytometric analysis (reference value: 56.33 %); format: functional
K562 [19] = experiment: Cell cycle arrest in human K562 cells assessed as accumulation of diploid cells at S phase at 1 uM incubated for 48 hrs by propidium iodide staining based flow cytometric analysis (reference value: 35.94 %); format: functional
Aurora kinase A = target: T3, Aurora kinase A (Homo sapiens, UniProt O14965); experiment: Inhibition of Aurora A (unknown origin) incubated for 40 mins in presence of ATP by Kinase-glo luminescence assay
T3 sequence (O14965 whole entry): T2 sequence (whole entry)

HCT-116 [20] = experiment: Cell cycle arrest in human HCT116 cells assessed as accumulation of diploid cells at G2 phase at 1 uM incubated for 48 hrs by propidium iodide staining based flow cytometric analysis (reference value: 10.46 %); format: functional
Aurora kinase B [21] = target: T1, Aurora kinase B; experiment: Inhibition of Aurora B phosphorylation in human HCT116 cells incubated for 48 hrs by Western blot analysis; format: cell-based; conditions: HCT-116, dose 1-20 µM; in short: as §1
K562 [22] = experiment: Cell cycle arrest in human K562 cells assessed as accumulation at […] phase at 1 uM incubated for 48 hrs by propidium iodide staining based flow cytometric analysis (reference value: 1.90 %); format: functional
HCT-116 [23] = experiment: Cell cycle arrest in human HCT116 cells assessed as accumulation at […] phase at 20 uM incubated for 48 hrs by propidium iodide staining based flow cytometric analysis (reference value: 2.01 %); format: functional
K562 [24] = experiment: Cell cycle arrest in human K562 cells assessed as accumulation of diploid cells at G2 phase at 20 uM incubated for 48 hrs by propidium iodide staining based flow cytometric analysis (reference value: 7.73 %); format: functional
HCT-116 [25] = experiment: Cell cycle arrest in human HCT116 cells assessed as accumulation of diploid cells at G1 phase at 10 uM incubated for 48 hrs by propidium iodide staining based flow cytometric analysis (reference value: 77.62 %); format: functional
Aurora kinase B [26] = target: T1, Aurora kinase B; experiment: Inhibition of Aurora B phosphorylation in human K562 cells incubated for 48 hrs by Western blot analysis; format: cell-based; conditions: dose 1-20 µM; in short: as §1

T1 sequence (Q96GD4 whole entry): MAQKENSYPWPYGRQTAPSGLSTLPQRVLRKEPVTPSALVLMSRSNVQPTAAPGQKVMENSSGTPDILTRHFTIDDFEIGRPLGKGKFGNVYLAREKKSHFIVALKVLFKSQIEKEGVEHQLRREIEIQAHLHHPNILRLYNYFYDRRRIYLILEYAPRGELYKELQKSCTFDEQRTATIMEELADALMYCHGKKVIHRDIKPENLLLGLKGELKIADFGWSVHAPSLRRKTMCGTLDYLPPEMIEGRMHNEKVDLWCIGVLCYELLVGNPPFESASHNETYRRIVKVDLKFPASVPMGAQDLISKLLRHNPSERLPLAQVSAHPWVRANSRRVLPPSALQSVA
Chain of JAK2/JAK3 (Homo sapiens) (O60674 whole entry, looked up): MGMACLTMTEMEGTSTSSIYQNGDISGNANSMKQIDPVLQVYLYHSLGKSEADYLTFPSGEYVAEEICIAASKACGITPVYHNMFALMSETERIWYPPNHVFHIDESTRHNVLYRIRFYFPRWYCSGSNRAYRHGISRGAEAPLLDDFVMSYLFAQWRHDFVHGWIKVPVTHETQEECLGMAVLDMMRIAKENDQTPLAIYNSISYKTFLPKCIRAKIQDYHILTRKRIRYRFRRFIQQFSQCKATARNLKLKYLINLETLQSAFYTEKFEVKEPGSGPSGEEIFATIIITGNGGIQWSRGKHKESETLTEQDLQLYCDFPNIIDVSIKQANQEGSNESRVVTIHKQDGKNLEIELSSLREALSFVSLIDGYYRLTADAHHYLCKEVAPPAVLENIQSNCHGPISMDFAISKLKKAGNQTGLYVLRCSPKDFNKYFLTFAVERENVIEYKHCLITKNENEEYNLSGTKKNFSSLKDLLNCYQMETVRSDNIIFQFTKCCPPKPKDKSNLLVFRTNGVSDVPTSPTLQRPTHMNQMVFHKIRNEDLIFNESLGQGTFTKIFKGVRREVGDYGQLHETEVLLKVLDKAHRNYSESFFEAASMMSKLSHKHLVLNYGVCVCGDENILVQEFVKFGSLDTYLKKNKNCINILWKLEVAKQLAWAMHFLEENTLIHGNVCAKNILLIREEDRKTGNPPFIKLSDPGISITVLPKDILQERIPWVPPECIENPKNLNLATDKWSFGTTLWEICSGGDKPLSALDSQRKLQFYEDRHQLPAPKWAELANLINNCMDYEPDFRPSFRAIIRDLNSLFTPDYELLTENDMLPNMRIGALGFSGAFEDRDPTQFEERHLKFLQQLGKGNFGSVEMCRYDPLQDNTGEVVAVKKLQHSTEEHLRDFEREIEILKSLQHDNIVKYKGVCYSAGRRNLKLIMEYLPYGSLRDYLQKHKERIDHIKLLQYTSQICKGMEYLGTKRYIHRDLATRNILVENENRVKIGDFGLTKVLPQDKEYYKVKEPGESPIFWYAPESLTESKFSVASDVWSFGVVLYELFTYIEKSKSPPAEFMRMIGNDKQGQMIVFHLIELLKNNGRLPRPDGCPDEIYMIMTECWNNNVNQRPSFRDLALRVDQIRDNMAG
Chain of JAK2/JAK3 (Homo sapiens) (P52333 whole entry, looked up): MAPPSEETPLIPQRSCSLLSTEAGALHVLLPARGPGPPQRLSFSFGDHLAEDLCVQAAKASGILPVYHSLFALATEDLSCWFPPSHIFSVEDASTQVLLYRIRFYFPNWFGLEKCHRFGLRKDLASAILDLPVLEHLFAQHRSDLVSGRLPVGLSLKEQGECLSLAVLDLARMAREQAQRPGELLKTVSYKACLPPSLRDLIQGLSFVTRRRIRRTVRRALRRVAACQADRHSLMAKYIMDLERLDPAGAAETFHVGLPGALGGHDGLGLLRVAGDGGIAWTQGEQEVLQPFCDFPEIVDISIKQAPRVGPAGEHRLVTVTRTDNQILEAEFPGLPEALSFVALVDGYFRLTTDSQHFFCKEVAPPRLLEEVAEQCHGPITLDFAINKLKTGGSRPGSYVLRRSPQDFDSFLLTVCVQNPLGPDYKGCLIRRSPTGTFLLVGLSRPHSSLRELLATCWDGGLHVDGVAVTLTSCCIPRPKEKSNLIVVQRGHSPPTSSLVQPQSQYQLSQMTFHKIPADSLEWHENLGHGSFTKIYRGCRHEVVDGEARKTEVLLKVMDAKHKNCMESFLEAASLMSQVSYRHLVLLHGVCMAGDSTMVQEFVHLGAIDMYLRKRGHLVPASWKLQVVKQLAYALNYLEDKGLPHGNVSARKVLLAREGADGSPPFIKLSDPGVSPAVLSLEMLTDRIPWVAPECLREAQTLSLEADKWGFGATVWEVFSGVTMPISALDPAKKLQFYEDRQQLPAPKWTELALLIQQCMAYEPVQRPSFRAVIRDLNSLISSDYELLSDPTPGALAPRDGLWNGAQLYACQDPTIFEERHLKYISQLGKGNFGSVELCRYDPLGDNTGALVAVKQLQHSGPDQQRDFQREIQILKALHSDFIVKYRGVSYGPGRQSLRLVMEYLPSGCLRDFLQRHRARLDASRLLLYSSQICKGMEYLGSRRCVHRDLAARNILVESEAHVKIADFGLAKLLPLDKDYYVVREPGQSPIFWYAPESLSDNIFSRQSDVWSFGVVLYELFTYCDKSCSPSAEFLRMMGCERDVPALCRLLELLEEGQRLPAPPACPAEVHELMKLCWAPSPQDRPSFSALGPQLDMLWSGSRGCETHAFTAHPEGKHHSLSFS
Chain of Tyrosine-protein kinase JAK2 (O60674 whole entry): as the sequence (O60674 whole entry, looked up) above

inhibition (JAK2/JAK3 (Homo sapiens)): Active
pIC50 (HCT-116 [2]): 4.82
pIC50 (Aurora kinase B [6]): 6.23
Selectivity ratio (Homo sapiens [8]): 20
Selectivity ratio (Homo sapiens [10]): 20
inhibition [12]: Dose-dependent effect
Selectivity ratio (Homo sapiens [15]): 20
pIC50 [17]: 6.78
pIC50 (Aurora kinase A): 6.03
inhibition (Aurora kinase B [21]): Dose-dependent effect
inhibition (Aurora kinase B [26]): Dose-dependent effect
Structure (SMILES): O=C(Nc1c[nH]nc1-c1nc(-c2ccc(CN3CCOCC3)cc2)c[nH]1)c1cccc(Cl)c1
Activity (HCT-116 [1]): 72.2%
Activity (K562 [3]): 16.27%
Activity (HCT-116 [4]): 57.52%
Activity (K562 [5]): 56.05%
Activity (K562 [7]): 2.09%
Activity (HCT-116 [9]): 14.46%
Activity (K562 [11]): 35.1%
Activity (HCT-116 [13]): 17.27%
Activity (K562 [14]): 47.87%
Activity (HCT-116 [16]): 2.01%
Activity (K562 [18]): 45.9%
Activity (K562 [19]): 35.82%
Activity (HCT-116 [20]): 13.34%
Activity (K562 [22]): 1.9%
Activity (HCT-116 [23]): 1.98%
Activity (K562 [24]): 19%
Activity (HCT-116 [25]): 66.57%
